# According to PMC5196489 (International Journal for Parasitology: Drugs and Drug …, 2016):
# Entries after “also recorded” stand apart in the source; their conditions may differ.
# Tests used:
# larval schistosomules [1] = test: Schistosomule mobility; type: cell-based, Schistosoma mansoni; details: for IC50: Schistosoma mansoni, 0.5 h, read-out: IC50 schistosomule
# Procedure, shortened: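 S. mansoni PR-1 cercariae mechanically transformed, tails removed on Percoll, kept in modified Basch medium without serotonin (37 °C, 5% CO2); about 200 per 0.5 mL well. Basal movement recorded first, then 5-HT (10 μM), then rising doses of test compound added at 20x. Incubated 30 min before a 1 min video. Mobility scored as body-length deviations >20% from the mean per minute.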
# adult S. mansoni = test: Adult schistosome mobility assay; type: cell-based, Schistosoma mansoni
# larval schistosomules [2] = details: ref Chan et al., 2014; cited from earlier work
# Sm.5HTRL [3] = biological target: T1, Sm.5HTRL (Schistosoma mansoni, UniProt A0A173FEI8); test: cAMP biosensor; type: cell-based; details: for IC50: read-out: IC50 Sm.5HTRL, inhibition of 5-HT (0.8 μM) evoked cAMP generation, HEK293 cells co-transfected with 22-F cAMP biosensor, IBMX 200 μM; for block of Sm.5HTRL dependent cAMP generation in vitro: Fig. 1
# T1 sequence (A0A173FEI8 1-547): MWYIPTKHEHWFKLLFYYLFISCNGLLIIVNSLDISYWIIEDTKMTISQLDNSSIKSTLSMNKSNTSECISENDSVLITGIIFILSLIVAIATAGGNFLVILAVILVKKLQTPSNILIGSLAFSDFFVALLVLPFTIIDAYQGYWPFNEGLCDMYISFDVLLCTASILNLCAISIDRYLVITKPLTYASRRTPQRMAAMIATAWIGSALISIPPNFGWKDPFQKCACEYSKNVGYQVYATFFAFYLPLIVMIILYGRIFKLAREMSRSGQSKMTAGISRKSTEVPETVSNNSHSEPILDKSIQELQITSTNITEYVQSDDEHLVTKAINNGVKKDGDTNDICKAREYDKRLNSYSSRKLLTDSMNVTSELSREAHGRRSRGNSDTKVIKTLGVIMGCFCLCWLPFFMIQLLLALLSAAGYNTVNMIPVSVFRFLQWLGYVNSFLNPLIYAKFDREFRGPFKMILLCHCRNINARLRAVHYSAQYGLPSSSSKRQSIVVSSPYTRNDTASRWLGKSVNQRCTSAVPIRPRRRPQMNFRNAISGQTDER
# [4] = test system: human 5-HT7 receptor (Hs.5HT7R); details: ref Farrell et al., 2016; cited from earlier work
# Sm.5HTRL [5] = biological target: T1, Sm.5HTRL; details: chemical screening data; ref Chan et al., 2016b; cited from earlier work
smiles,measurement,setting,value
"NCCc1c[nH]c2ccc(O)cc12 [5-HT, 5-hydroxytryptamine, reference compound]",increase in schistosomule contractility,larval schistosomules [1]; 5-HT 10 μM versus basal movement in media lacking 5-HT,3–5 fold
same,effect of 5-HT on adult worm movement,"adult S. mansoni; control worms, Fig. 4C&D","stimulated movement, most evident in female worms"
"CN1CCc2cccc3c2[C@H]1Cc1ccc(O)c(O)c1-3 [Apomorphine, R-(−)-apomorphine, reference compound]",IC50,larval schistosomules [1],24.2 ± 15.1 µM
same,effect on schistosomule contractility,larval schistosomules [2],inhibits schistosomule contractility
same,IC50,Sm.5HTRL [3],15.2 ± 3.3 µM
"COc1cc2c(cc1O)C[C@H]1c3c(cc(O)c(OC)c3-2)CCN1C [Boldine, (+)boldine]",IC50,larval schistosomules [1],2.5 ± 1.4 µM
same,block of Sm.5HTRL dependent cAMP generation in vitro,Sm.5HTRL [3],completely blocked
same,IC50,Sm.5HTRL [3],1.1 ± 0.1 µM
same,effect on 5-HT stimulated motility,"adult S. mansoni; female adult worms, increasing 5-HT",high doses of 5-HT were competent at restoring motility
"COc1ccc2c(c1O)-c1c3c(cc4c1[C@H](C2)N(C)CC4)OCO3 [Bulbocapnine, (+)-Bulbocapnine]",IC50,larval schistosomules [1],76.1 ± 17.8 µM
same,IC50,Sm.5HTRL [3],15.2 ± 2.5 µM
"COc1cc2c3c(c1OC)-c1ccccc1C[C@H]3N(C)CC2 [Nuciferine, (−)nuciferine]",action at the human 5-HT7 receptor,[4],inverse agonist
same,inhibition of larval contractions / schistosomule motility,"larval schistosomules [1]; 5-HT 10 μM plus increasing doses of aporphine, Fig. 2",particularly effective at inhibiting larval contractions
same,IC50,larval schistosomules [1],0.62 ± 0.22 µM
same,block of Sm.5HTRL dependent cAMP generation in vitro,Sm.5HTRL [3],completely blocked
same,IC50,Sm.5HTRL [3],0.24 ± 0.04 µM
same,effect on basal motility,"adult S. mansoni; female adult worms, drug 10 μM, 2 h, p < 0.01 versus p < 0.05",more effective than the other ligands
same,effect on 5-HT stimulated motility,"adult S. mansoni; male adult worms, increasing 5-HT (≤1 mM)",no 5-HT stimulated motility even at the highest 5-HT doses; also recorded: nuciferine action not reversed by 5-HT
CC(C)C[C@H]1C(=O)N2CCC[C@H]2[C@]2(O)O[C@](NC(=O)[C@@H]3C=C4c5cccc6[nH]c(Br)c(c56)C[C@H]4N(C)C3)(C(C)C)C(=O)N12 [bromocriptine],inhibition at Sm.5HTRL,Sm.5HTRL [5],"potent, and long lasting inhibition"
"CSc1ccc2c(c1)C(N1CCN(C)CC1)Cc1ccccc1S2 (centres unmarked) [methiothepin, reference compound]",effect on 5-HT stimulated schistosomule contractility,"larval schistosomules [1]; 5-HT 10 μM plus methiothepin 10 μM, Fig. 2A",reversed this effect
